Source: ChEMBL document CHEMBL4373711, “Development of 3,5-Dinitrophenyl-Containing 1,2,4-Triazoles and Their Trifluoromethyl Analogues as Highly Efficient Antitubercular Agents Inhibiting Decaprenylphosphoryl-β-d-ribofuranose 2'-Oxidase” (J Med Chem, 2019)
In brackets after ≈: the same amount, converted by molar mass. Activity calls are given as the source filed them. No cut-off for these calls is given here.

Experiments:
[1] = test system: Mycobacterium tuberculosis; test: Antitubercular activity against Mycobacterium tuberculosis H37Rv; type: functional
Mycobacterium kansasii [2] = test: Antimycobacterial activity against Mycobacterium kansasii 6509/96 after 14 days; type: functional; conditions: 6509/96, 336 h
How it was run: (§1)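 Microdilution in Šula's semisynthetic medium; compounds in DMSO at 32–0.03 µM. Inoculum from 1.0 McFarland suspension diluted 10-4. […] Isoniazid and rifampicin as reference drugs.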

[3] = Cytotoxicity against human A431 cells assessed as cell viability at 30 uM after 48 hrs by CellTiter 96 aqueous one solution assay relative to control; type: cell-based, A-431; conditions: read-out: Activity
How it was run: (§2)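 HepG2 (DMEM, 10% FBS, 1 mM pyruvate) or A431 (DMEM, 10% FBS) seeded 10,000 cells/well, 24 h at 37 °C, 5% CO2, then 30 µM compound for 48 h. MTS reagent 60 min, absorbance 490 nm, background subtracted; 0.1% DMSO vehicle = 100%, 10% SDS = 0% viability.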

Mycobacterium kansasii [4] = test: Antimycobacterial activity against Mycobacterium kansasii CNCTC My 235/80 after 21 days; type: functional; conditions: CNCTC My 235/80, 504 h; how it was run: as §1
Mycobacterium kansasii [5] = test: Antimycobacterial activity against Mycobacterium kansasii CNCTC My 235/80 after 14 days; type: functional; conditions: CNCTC My 235/80, 336 h; how it was run: as §1
Mycobacterium kansasii [6] = test: Antimycobacterial activity against Mycobacterium kansasii 6509/96 after 21 days; type: functional; conditions: 6509/96, 504 h; how it was run: as §1
[7] = test system: Mycobacterium tuberculosis; test: Antimycobacterial activity against Mycobacterium tuberculosis H37Rv CNCTC My 331/88 after 21 days; type: functional; conditions: H37Rv CNCTC My 331/88, 504 h
How it was run: (§3)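 M. tuberculosis strains (H37Rv and clinical MDR/XDR isolates) tested by microdilution in Šula's semisynthetic medium. Compounds were dissolved in DMSO and tested at 32 to 0.03 µM in twofold steps. Inoculum was a 1.0 McFarland suspension diluted 10-3. Plates were incubated at 37 °C and read at 14 and 21 days.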

Candida albicans = test: Antifungal activity against Candida albicans ATCC 24433 CCM 8320 measured after 24 to 48 hrs by alamar blue dye based broth microdilution assay; type: functional, organism-based
Mycobacterium kansasii [8] = test: Antimycobacterial activity against Mycobacterium kansasii 6509/96 after 7 days; type: functional; conditions: 6509/96, 168 h; how it was run: as §1
[9] = test system: Mycobacterium tuberculosis; test: Antimycobacterial activity against Mycobacterium tuberculosis H37Rv CNCTC My 331/88 after 14 days; type: functional; conditions: H37Rv CNCTC My 331/88, 336 h; how it was run: as §3
Staphylococcus aureus = test: Antibacterial activity against Staphylococcus aureus subsp. aureus ATCC 29213 CCM 4223 measured after 24 to 48 hrs by alamar blue dye based broth microdilution assay; type: functional, organism-based
A-431 = test: Cytotoxicity against human A431 cells assessed as reduction in cell viability after 48 hrs by CellTiter 96 aqueous one solution assay; type: cell-based; conditions: A-431, 48 h
HepG2 = test: Cytotoxicity against human HepG2 cells assessed as reduction in cell viability after 48 hrs by CellTiter 96 aqueous one solution assay; type: cell-based; conditions: HepG2, 48 h
Mycobacterium avium [10] = test: Antimycobacterial activity against Mycobacterium avium CNCTC My 330/88 after 21 days; type: functional; conditions: CNCTC My 330/88, 504 h
How it was run: (§4)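 M. avium was tested by microdilution in Šula's semisynthetic medium, with compounds dissolved in DMSO and serially diluted from 1000 down to 1. Inoculum was a 1.0 McFarland suspension diluted 10-5. Plates were incubated at 37 °C and read at 14 and 21 days. […] Isoniazid and rifampicin served as standards.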

Mycobacterium avium [11] = test: Antimycobacterial activity against Mycobacterium avium CNCTC My 330/88 after 14 days; type: functional; conditions: CNCTC My 330/88, 336 h; how it was run: as §4
[12] = Cytotoxicity against human HepG2 cells assessed as cell viability at 30 uM after 48 hrs by CellTiter 96 aqueous one solution assay relative to control; type: cell-based; conditions: read-out: Activity; how it was run: as §2
Mycobacterium kansasii [13] = test: Antimycobacterial activity against Mycobacterium kansasii CNCTC My 235/80 after 7 days; type: functional; conditions: CNCTC My 235/80, 168 h; how it was run: as §1
[14] = test system: Mycobacterium tuberculosis; test: Antimycobacterial activity against XDR Mycobacterium tuberculosis Praha 131 after 14 days; type: functional; conditions: Praha 131, 336 h; how it was run: as §3
[15] = Genotoxicity in Salmonella typhimurium TA100 at 30 uM in presence of rat liver S9 fraction by Ames test; type: toxicity, subcellular; conditions: salmonella enterica subsp. enterica serovar typhimurium, s9, 30 µM
How it was run: (§5)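 Microplate fluctuation Ames reverse-mutation test following kit instructions; TA98 detects frameshift and TA100 base-exchange mutations. Compound at 30 µM final with Aroclor-1254-induced rat liver S9 plus cofactors.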

[16] = test system: Mycobacterium tuberculosis; test: Antimycobacterial activity against XDR Mycobacterium tuberculosis Praha 131 after 21 days; type: functional; conditions: Praha 131, 504 h; how it was run: as §3
[17] = Genotoxicity in Salmonella typhimurium TA98 at 30 uM in presence of rat liver S9 fraction by Ames test; type: toxicity, subcellular; conditions: salmonella enterica subsp. enterica serovar typhimurium, s9, 30 µM; how it was run: as §5

| SMILES | MIC [1] | MIC99 (Mycobacterium kansasii [2]) | viability at 48 h, 30 µM [3] | MIC99 (Mycobacterium kansasii [4]) | MIC99 (Mycobacterium kansasii [5]) | MIC99 (Mycobacterium kansasii [6]) | MIC99 [7] | MIC99 (Mycobacterium kansasii [8]) | MIC99 [9] | IC50 (A-431) | IC50 (HepG2) | MIC99 (Mycobacterium avium [10]) | MIC99 (Mycobacterium avium [11]) | viability at 48 h, 30 µM [12] | MIC99 (Mycobacterium kansasii [13]) | further results |
| --- | --- | --- | --- | --- | --- | --- | --- | --- | --- | --- | --- | --- | --- | --- | --- | --- |
| O=[N+]([O-])c1cn2c(n1)OC[C@@H](OCc1ccc(OC(F)(F)F)cc1)C2 [PRETOMANID] | 0.05 to 0.7 µM (≈ 0.018 to 0.251 µg/mL) | – | – | – | – | – | – | – | – | – | – | – | – | – | – | – |
| COc1nc2ccc(Br)cc2cc1[C@@H](c1ccccc1)[C@@](O)(CCN(C)C)c1cccc2ccccc12 [BEDAQUILINE] | 0.05 µM (≈ 0.0278 µg/mL) | – | – | – | – | – | – | – | – | – | – | – | – | – | – | – |
| CSc1nnc(-c2cc([N+](=O)[O-])cc([N+](=O)[O-])c2)n1Cc1ccccc1 | – | 8 µM (≈ 2.97 µg/mL) | 83% | 4 µM (≈ 1.49 µg/mL) | 4 µM (≈ 1.49 µg/mL) | 8 µM (≈ 2.97 µg/mL) | 1 µM (≈ 0.371 µg/mL) | 4 µM (≈ 1.49 µg/mL) | 0.5 µM (≈ 0.186 µg/mL) | > 30 µM | > 30 µM | 500 µM (≈ 186 µg/mL) | 500 µM (≈ 186 µg/mL) | 93% | 2 µM (≈ 0.743 µg/mL) | Activity (Candida albicans): Active; Activity (Staphylococcus aureus): Active |
| O=c1nc(N2CCN(CC3CCCCC3)CC2)sc2c([N+](=O)[O-])cc(C(F)(F)F)cc12 [MACOZINONE] | 0.0004 µM (≈ 0.000183 µg/mL) | – | – | – | – | – | – | – | – | – | – | – | – | – | – | – |
| O=[N+]([O-])c1cc(-c2nnc(SCc3ccc(Cl)c(Cl)c3)n2Cc2ccccc2)cc(C(F)(F)F)c1 | – | 4 µM (≈ 2.16 µg/mL) | 80% | 4 µM (≈ 2.16 µg/mL) | 4 µM (≈ 2.16 µg/mL) | 8 µM (≈ 4.31 µg/mL) | 2 µM (≈ 1.08 µg/mL) | 4 µM (≈ 2.16 µg/mL) | 2 µM (≈ 1.08 µg/mL) | > 30 µM | > 30 µM | 250 µM (≈ 135 µg/mL) | 250 µM (≈ 135 µg/mL) | 104% | 4 µM (≈ 2.16 µg/mL) | MIC99 [14]: 2 µM (≈ 1.08 µg/mL); Activity [15]: Non-Toxic; MIC99 [16]: 2 µM (≈ 1.08 µg/mL); Activity [17]: Non-Toxic |
